Results of several laboratories.
Lines come from different studies, so protocols differ.
Medium: plasma

C[C@@H](Oc1ccc(S(C)(=O)=O)cc1C(=O)N1C[C@@H]2C[C@]2(c2cc(C(F)(F)F)on2)C1)C(F)(F)F
Vd/F (human; oral, 10 mg, single dose, fed): 247 L

COc1ccc(F)cc1C(=O)NCc1ccc(-c2nn([C@@H](C)C(F)(F)F)c(N)c2C(N)=O)cc1
Vd (male human; intravenous, 22 µg): 0.54 L/kg

C=CC(=O)N1C[C@H](Nc2ncnc3[nH]ccc23)CC[C@@H]1C
Vd/F (human; oral, 30 mg): 183 L

N#Cc1cccc(-c2ccc3ncc(-c4cc(F)cc(F)c4)c(N4CCC(N)CC4)c3c2)c1O
Vd (human; intravenous, 50 µg): 220 L

COc1ccc2c(c1)CN(C(=O)CCN1CCC(Cc3ccccc3)CC1)CC[S@@+]2[O-]
Vd (male human; intravenous, 0.4 mg/kg, healthy volunteers): 46.3 L

C=CC(=O)NC1CCN(c2ncc3ncnc(Nc4ccc(Oc5ccc6c(c5)ncn6C)c(C)c4)c3n2)CC1
Vd (male human; intravenous, 100 µg, single dose, healthy volunteers): 391 L

CC(C)c1nc(N(C)S(C)(=O)=O)nc(-c2ccc(F)cc2)c1/C=C/[C@@H](O)C[C@@H](O)CC(=O)O
Vd/F (human; oral, 10 mg): 8020 L

OC[C@H]1O[C@@H](c2cc(Cc3ccc(C4CC4)cc3)c(Cl)c3c2CCO3)[C@H](O)[C@@H](O)[C@@H]1O
Vd/F (human; oral, 0.3 mg, single dose, fed): 177 L
